According to ChEMBL document CHEMBL1142570, “Aurantosides G, H, and I: three new tetramic acid glycosides from a Papua New Guinea Theonella swinhoei” (J Nat Prod, 2005):
Calls of active or inactive are those of the source.

How the values were obtained:
[1] = system: HCT-116; assay: Cytotoxicity against human HCT 116 with wild type p53 at 0.008 to 124 uM by MTT assay; type: functional
In short: (§1)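 HCT116 p53+/+ and p53-/- cells grown in McCoy's medium with 2 mM L-glutamine, 1 mM sodium pyruvate, penicillin/streptomycin and 10% FBS at 37 °C, 5% CO2. Seeded at 4 × 10^5 cells/well and left to attach for 24 h. Exposed to 0-78 µg/mL compound for 72 h. MTT added (final 0.25 mg/mL) for 3 h, formazan dissolved in DMSO, A570 read, IC50 by curve fitting.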

[2] = system: HCT-116; assay: Cytotoxicity against human HCT 116 with null p53 mutant p53 at 0.008 to 124 uM by MTT assay; type: functional; in short: as §1
[3] = system: HCT-116; assay: Cytotoxicity against human HCT 116 with wild type p53 at 0.009 to 152 uM by MTT assay; type: functional; in short: as §1
[4] = system: HCT-116; assay: Cytotoxicity against human HCT 116 with wild type p53 at 0.006 to 103 uM by MTT assay; type: functional; in short: as §1
[5] = system: Human immunodeficiency virus 1; assay: Antiviral activity against HIV1 at 1 ug/ml; type: functional, organism-based
[6] = system: HCT-116; assay: Cytotoxicity against human HCT 116 with null p53 mutant at 0.006 to 103 uM by MTT assay; type: functional; in short: as §1
[7] = system: HCT-116; assay: Cytotoxicity against human HCT 116 with null p53 mutant at 0.009 to 152 uM by MTT assay; type: functional; in short: as §1
[8] = system: Human immunodeficiency virus 1; assay: Antiviral activity against HIV1 at 10 ug/ml; type: functional, organism-based

Measured: Activity

C/C(Cl)=C/C=C/C=C/C=C/C=C/C(O)=C1\C(=O)[C@H](CC(N)=O)N([C@@H]2OC[C@@H](O)[C@H](O)[C@H]2O[C@@H]2OC[C@@H](O)[C@@H](O)[C@@H]2O)C1=O
inactive: all assays above

C/C(Cl)=C/C=C/C=C/C=C/C=C/C(O)=C1\C(=O)[C@H](CC(N)=O)N([C@@H]2OC[C@@H](O)[C@H](O)[C@H]2O)C1=O
inactive: all assays above

CO[C@@H]1[C@H](O[C@@H]2CO[C@@H](O[C@@H]3[C@@H](O)[C@H](O)CO[C@H]3N3C(=O)/C(=C(O)/C=C/C=C/C=C/C=C/C=C(/C)Cl)C(=O)[C@@H]3CC(N)=O)[C@@H](O)[C@@H]2O)O[C@H](C)[C@H]1O
inactive: all assays above
